In ChEMBL document CHEMBL4665760, “Rational Design and Synthesis of Methyl-β-d-galactomalonyl Phenyl Esters as Potent Galectin-8N Antagonists” (J Med Chem, 2020):
One block for each molecule: values may come before it. Calls of active or inactive are those of the source. The calls are words filed in the database; no cut-off is given here.

Tests used:
[1] = target: T1, Galectin-8 (Homo sapiens, UniProt O00214); test: Binding affinity to N-terminal domain of human galectin-8 (8-154 residues) by ITC assay
T1 sequence (O00214 whole entry): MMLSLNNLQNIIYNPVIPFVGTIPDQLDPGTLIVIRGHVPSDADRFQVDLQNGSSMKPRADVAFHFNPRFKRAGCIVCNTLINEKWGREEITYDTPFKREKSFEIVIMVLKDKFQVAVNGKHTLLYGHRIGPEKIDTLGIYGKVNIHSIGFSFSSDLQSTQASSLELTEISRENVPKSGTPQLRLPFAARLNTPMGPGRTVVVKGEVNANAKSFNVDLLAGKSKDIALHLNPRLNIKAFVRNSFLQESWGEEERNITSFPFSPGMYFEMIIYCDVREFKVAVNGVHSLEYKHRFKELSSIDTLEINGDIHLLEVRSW
Procedure, shortened: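 Untagged galectin-8N (residues 8-154) was expressed in bacteria (IPTG induction 4 h, room temperature) and purified on lactosyl-Sepharose at 4 °C. Protein and ligand were in 20 mM Tris pH 7.5, 100 mM NaCl, 4 mM BME, 5% DMSO and degassed. Ligand (0.5 or 1 mM) was titrated into 100 µM protein over 20-25 × 2.5 µl injections, 150 s apart, at 298 K. Blank-corrected data were fitted to an independent-site model for Kd.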

[2] = target: T2, Galectin-8 (Homo sapiens) (UniProt O00214); test: Antagonist activity at galectin-8 in human SUM159PT cells assessed as reduction in galectin-8-induced IL-8 mRNA expression at 1 uM incubated for 24 hrs by real-time PCR analysis; format: cell-based; details: filed as antagonist
T2 sequence (whole entry): T1 sequence (O00214 whole entry)
Procedure, shortened: (§1)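 SUM159 triple-negative breast cancer cells in RPMI/10% FBS at 37 °C, 5% CO2, seeded at 50000 cells/cm². Galectin-8 (50 nM) stimulated, with or without compound. Dose-response run at 1, 10, 100 and 500 µM.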

[3] = target: T2, Galectin-8 (Homo sapiens); test: Antagonist activity at galectin-8 in human SUM159PT cells assessed as reduction in galectin-8-induced IL-8 mRNA expression at 500 uM incubated for 24 hrs by real-time PCR analysis; format: cell-based
Procedure, shortened: (§2)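 SUM159 triple-negative breast cancer cells grown in RPMI with 10% FBS and penicillin/streptomycin at 37 °C, 5% CO2. Cells seeded at 50000 cells/cm², then incubated 24 h with compound at 500 µM, with or without 50 nM galectin-8. Means ± SEM from experiments done in duplicates.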

[4] = target: T2, Galectin-8 (Homo sapiens); test: Antagonist activity at galectin-8 in human SUM159PT cells assessed as reduction in galectin-8-induced IL-6 mRNA expression at 1 uM incubated for 24 hrs by real-time PCR analysis; format: cell-based; details: filed as antagonist; procedure, shortened: as §1
[5] = target: T2, Galectin-8 (Homo sapiens); test: Antagonist activity at galectin-8 in human SUM159PT cells assessed as reduction in galectin-8-induced IL-6 mRNA expression at 500 uM incubated for 24 hrs by real-time PCR analysis; format: cell-based; procedure, shortened: as §2
[6] = target: T2, Galectin-8 (Homo sapiens); test: Antagonist activity at galectin-8 in human SUM159PT cells assessed as reduction in galectin-8-induced IL-1beta mRNA expression at 500 uM incubated for 24 hrs by real-time PCR analysis; format: cell-based; procedure, shortened: as §2
[7] = target: T2, Galectin-8 (Homo sapiens); test: Potency index, ratio of Kd for lactose to Kd for test compound for binding affinity to N-terminal domain of human galectin-8 (8-154 residues) by ITC assay; details: filed as antagonist

Compound: CO[C@@H]1O[C@H](CO)[C@H](O)[C@H](OC(=O)CC(=O)Oc2ccc(Cl)cc2Cl)[C@H]1O
- Kd [1]: 11.9 µM

Compound: CO[C@@H]1O[C@H](CO)[C@H](O)[C@H](OC(=O)CC(=O)Oc2ccccc2)[C@H]1O
- Kd [1]: 12.8 µM

Compound: COc1cc(OC)cc(OC(=O)CC(=O)O[C@H]2[C@@H](O)[C@@H](CO)O[C@@H](OC)[C@@H]2O)c1
- Kd [1]: 11 µM

Compound: CO[C@@H]1O[C@H](CO)[C@H](O)[C@H](OC(=O)CC(=O)Oc2ccc(F)cc2)[C@H]1O
- inhibition [2]: Active
- inhibition ([3]; filed as antagonist): Active
- inhibition [4]: Active
- Ratio [7]: 7
- inhibition ([5]; filed as antagonist): Active
- Antagonist activity ([6]; filed as antagonist): Active
- Kd [1]: 5.72 µM

Compound: COc1ccc(OC(=O)CC(=O)O[C@H]2[C@@H](O)[C@@H](CO)O[C@@H](OC)[C@@H]2O)cc1
- Kd [1]: 9.47 µM

Next, values leading:

- inhibition [2]: Active
- inhibition ([3]; filed as antagonist): Active
- inhibition [4]: Active
- inhibition ([5]; filed as antagonist): Active
- Antagonist activity ([6]; filed as antagonist): Active
- Kd [1]: 9.17 µM
Compound: CO[C@@H]1O[C@H](CO)[C@H](O)[C@H](OC(=O)CC(=O)OCc2ccccc2)[C@H]1O

- Kd [1]: 2.3 µM
Compound: CC(=O)N[C@H]1[C@H]([C@H](O)[C@H](O)CO)O[C@@](O[C@H]2[C@@H](O)[C@@H](CO)O[C@@H](O[C@H]3[C@H](O)[C@@H](O)[C@H](O)O[C@@H]3CO)[C@@H]2O)(C(=O)O)C[C@@H]1O

- inhibition [3]: inactive
- inhibition [5]: inactive
- Antagonist activity [6]: inactive
- Kd [1]: 33.6 µM
Compound: CO[C@@H]1O[C@H](CO)[C@H](O)[C@H](OC(=O)CC(=O)O)[C@H]1O

- inhibition [3]: inactive
- inhibition [5]: inactive
- Antagonist activity [6]: inactive
- Kd [1]: 24.9 µM
Compound: COC(=O)CC(=O)O[C@H]1[C@@H](O)[C@@H](CO)O[C@@H](OC)[C@@H]1O
